# Shown are actives, neighbours in structure and some others; about 2.3% of the full set was active somewhere.
# ERp5 inh – inhibitors of ERp5-driven insulin aggregation, primary screen, biochemical, turbidity, absorbance 650 nm, single point; Protein disulfide-isomerase A6 (Homo sapiens), Q15084; 90 min; inhibition, % at 9.99 µM; 0.05% of 350,000 active; AID 651711, 2012;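 active means mean replicate inhibition above about 25%, with every replicate also reaching it, limit read from the data, passing the limit was not always enough; inconclusive means only one of those two criteria met; inactive means neither criterion met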
# Target sequence (Q15084 whole entry, looked up): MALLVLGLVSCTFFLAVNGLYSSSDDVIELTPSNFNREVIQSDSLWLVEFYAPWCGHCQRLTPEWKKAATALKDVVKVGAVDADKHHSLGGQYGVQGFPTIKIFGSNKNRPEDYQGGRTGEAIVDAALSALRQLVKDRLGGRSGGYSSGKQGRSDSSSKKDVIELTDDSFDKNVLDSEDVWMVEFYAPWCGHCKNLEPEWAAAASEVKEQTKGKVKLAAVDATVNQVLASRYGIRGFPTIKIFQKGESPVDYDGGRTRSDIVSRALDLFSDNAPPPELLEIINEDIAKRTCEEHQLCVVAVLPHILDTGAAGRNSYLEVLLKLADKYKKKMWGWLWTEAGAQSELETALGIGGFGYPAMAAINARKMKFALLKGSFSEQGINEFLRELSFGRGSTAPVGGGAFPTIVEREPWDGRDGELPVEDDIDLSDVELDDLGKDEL
# Cneo AK release – Cryptococcus neoformans cell lysis inducers, primary screen, AK release luminescence, single concentration; 0.2% of 360,000 active; lysis activity, % at 15 µM; C. neoformans lysis, adenylate kinase release luminescence, 4 h; normalised: neutral wells 0, clomiphene wells 100; AID 651654, 2012;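 active means mean lysis activity across replicates of at least 80%, whatever share of replicates individually reach that level; inactive means mean lysis activity below 80%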
#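 Material – log-phase Cryptococcus neoformans yeast cells · Input – 5 × 10^6 yeast cells/mL · Medium – fresh YPD growth medium · Doses – single compound concentration per well · Timing – static 4 h at 37 °C with compound, 1 h detection · Detection – adenylate kinase release luminescence · Read-out – signal increase indicating cell lysis · Control set – Clomiphene as positive lysis control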
# DENV2 CPE – inhibitors of DENV2 cytopathic effect, primary screen, cell-based, plate reader, single concentration; DENV2-infected cells, cytopathic effect rescue; CPE inhibition, % at 9.99 µM; 1.7% of 350,000 active; in the data active means CPE inhibition above about 20%, passing the limit was not always enough; inconclusive means no clear call, values can overlap the other calls; tested in BHK-21 cells
# CFTR F508del cor – F508del CFTR correction, initial screen, CFBE line, single point; CFBE cells, YFP halide quenching; stimulated with forskolin plus potentiator P3; % fluorescence drop versus neutral controls; activity (quench increase), % at 7.58 µM; 0.36% of 350,000 active; AID 720511, 2013;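 active means mean added fluorescence quench of at least 8% versus neutral control, with both replicates also reaching 8%; inconclusive means only one of the mean or replicate conditions met; inactive means mean below 8% and not both replicates reaching 8%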;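 further: cells transiently co-express mutant CFTR-F508del with the halide-sensitive YFP; corrector assay measuring rescue of mutant channel to the surface after 24 h compound exposure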
# Statin myotox sup – suppressors of statin myotoxicity in C2C12 myotubes, primary screen, cell-based, single point, plate reader; C2C12 myotubes + simvastatin, ATP luminescence, 48 h; scaled: DMSO 0, geranylgeraniol control 100; rescue of ATP level, % at 7.49 µM; 0.78% of 330,000 active; AID 602340, 2012;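 active means mean ATP rescue above about 67%, or every replicate alone reaching that limit, limit read from the data, passing the limit was not always enough; inconclusive means no clear call, values can overlap the other calls; inactive means mean under the limit and some replicate under it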;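 further: myotubes were challenged with 10 µM simvastatin during compound exposure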
# PDI turbidity – inhibitors of human PDI, primary screen, biochemical, turbidity, single point, plate reader; Protein disulfide-isomerase (Homo sapiens), P07237; PDI insulin aggregation turbidity, A650, 90 min; inhibition, % at 10 µM; 0.052% of 350,000 active;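 active means mean inhibition across replicates of 30% or more, whatever share of single replicates reach that level; inconclusive means mean inhibition below 30% while every single replicate reaches 30%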
# Hits are given with their value; i = inactive; ? = inconclusive; nt = no result given; ! = a repeat was not active.
SMILES,ERp5 inh,Cneo AK release,DENV2 CPE,CFTR F508del cor,Statin myotox sup,PDI turbidity
COCC(=O)N(C)C[C@H]1Oc2ncc(-c3ccc(F)cc3)cc2C(=O)N([C@H](C)CO)C[C@H]1C,i,i,i,i,i,nt
O=C(Oc1ccc(Cl)cc1N1C(=O)CCC1=O)c1ccco1,nt,i,nt,nt,66,i
CCOC(=O)C1=NN(C(=O)Nc2ccc(OC)cc2)C2C(=O)N(c3cccc(C(F)(F)F)c3)C(=O)C12 (stereo not drawn),nt,i,nt,nt,102,i
Cc1ccc(C)c(N2CCN(C(=O)CCc3nc(-c4ccccc4)no3)CC2)c1,i,i,20.3,i,i,i
CCN1CCN(Cc2ccc(NC(=O)c3cc(NC(=O)c4cnn(-c5ccccc5)c4N)cc(OC)c3)cc2C(F)(F)F)CC1,i,i,82,i,i,i
Cc1ccc2nc(Nc3ccccc3)c(/C=N/O)c(=O)n2c1,nt,i,nt,nt,i,i
CSc1nncn1/N=C/c1ccc([N+](=O)[O-])cc1,i,nt,i,i,nt,i
C[C@H](CO)N1C[C@H](C)[C@H](CN(C)S(=O)(=O)c2cccs2)OCCCC[C@H](C)Oc2ccc(NS(=O)(=O)c3ccc(F)cc3)cc2C1=O,i,i,30.9,i,nt,nt
CCOc1cc(CNCCCN2CCOCC2)cc(Br)c1OCc1ccccc1Cl,i,i,i,i,i,i
CNC(=O)C[C@H]1CC[C@@H]2[C@@H](COc3ccc(NC(=O)c4ccc(F)cc4)cc3C(=O)N2C)O1,nt,nt,nt,i,i,nt
O=C(c1ccccc1)N1CC(=O)N2[C@H](CO)[C@@H](c3ccc(C#Cc4ccccc4)cc3)[C@@H]2C1,i,nt,21,i,nt,nt
CCOC(=O)C1=CN(Cc2cccc(I)c2)S(=O)(=O)N(C)C1C (stereo not drawn),i,i,i,12,i,i
CC(C)NC(=O)N(C)C[C@@H]1Oc2ncc(C#Cc3ccccc3F)cc2C(=O)N([C@@H](C)CO)C[C@H]1C,i,i,i,i,i,nt
Cc1nc2nc(COc3ccccc3)nn2c(C)c1Cl,nt,i,nt,nt,73,i
COc1ccc(S(=O)(=O)N(C)C[C@@H]2Oc3c(NS(=O)(=O)c4ccc(C)cc4)cccc3C(=O)N([C@@H](C)CO)C[C@H]2C)cc1,nt,nt,nt,i,nt,nt
COc1ccc(S(=O)(=O)N(C)C[C@@H]2Oc3ccc(NS(=O)(=O)c4ccc(Cl)cc4)cc3CC(=O)N([C@@H](C)CO)C[C@@H]2C)cc1,nt,i,64,i,i,nt
Clc1c2c(nc3ccccc13)CCC2,i,i,i,i,i,i
C[C@H](CO)N1C[C@H](C)[C@@H](CN(C)Cc2ccccc2)OCCCC[C@H](C)Oc2ccc(NC(=O)C3CCCCC3)cc2C1=O,i,i,i,i,nt,nt
Cc1nc(C)c(-c2csc(Nc3ccc(N)cc3)n2)s1,i,i,i,i,i,i
COc1ccc(S(=O)(=O)n2nc(-c3ccc(Cl)cc3)cc2N)cc1,i,i,i,i,i,i
Clc1ccc(-c2ccc(C=Nc3ccc(N4CCOCC4)cc3)o2)c(Cl)c1,i,i,?,i,i,i
CCOc1ccc(-c2nc(CSCC(=O)NCCN3CCOCC3)c(C)o2)cc1,nt,nt,nt,nt,102,i
C[C@@H]1CN([C@@H](C)CO)C(=O)c2cccc(NC(=O)C3CCOCC3)c2O[C@H]1CN(C)S(=O)(=O)c1cn(C)cn1,i,i,i,i,i,nt
C[C@@H]1CN([C@H](C)CO)C(=O)c2cc(NC(=O)Nc3ccc(C(F)(F)F)cc3)ccc2O[C@@H]1CN(C)Cc1ccc(Cl)c(Cl)c1,i,i,46,i,i,nt
C[C@@H](CN1C2=NC[C@H](Cc3ccccc3)N2C[C@H]1Cc1ccc(O)cc1)NC(=O)CCC1CCCCC1,i,i,41,i,i,i
SMILES,ERp5 inh,Cneo AK release,DENV2 CPE,CFTR F508del cor,Statin myotox sup,PDI turbidity
c1ccc(Nc2c(-c3ccco3)nc3ccccn23)cc1,nt,i,nt,i,nt,i
O=C(c1ccccc1)N1CC(=O)N2[C@H](C1)[C@H](c1ccc(C#Cc3ccccc3)cc1)[C@@H]2CO,i,nt,i,i,nt,nt
CCOc1ccc(CCNC(=O)c2ccc(N3CCCC3=O)cc2)cc1OCC,nt,nt,nt,nt,nt,i
N#CCCN1CCN(Cn2c3ccccc3c3ccccc32)CC1,nt,i,nt,nt,114,i
O=C1c2ccccc2NC2(CCCCC2)N1c1ccc(O)cc1,nt,i,nt,nt,137,i
Cc1cccc(-c2noc(CCC(=O)N3CCN(c4cc(C)ccc4C)CC3)n2)c1,i,i,i,i,i,i
CCOC(=O)c1ccc(N2CCOCC2)c(NC(=O)c2c(-c3ccccc3)noc2C)c1,i,i,i,16,nt,i
COCCCN1C(=O)C(CC(=O)NC2CCCCC2)CC(C(=O)N(C(C)C)C(C)C)=C1C (stereo not drawn),i,i,27,i,i,nt
COCC(=O)N(C)C[C@@H]1Oc2ncc(C#Cc3ccc(OC)cc3)cc2C(=O)N([C@@H](C)CO)C[C@H]1C,i,i,67.8,i,i,nt
CC(C)NC(=O)Nc1ccc2c(c1)C(=O)N([C@@H](C)CO)C[C@H](C)[C@@H](CN(C)C(=O)C1CCCCC1)OCCCC[C@H](C)O2,nt,nt,nt,i,i,nt
COCC(=O)Nc1ccc2c(c1)[C@H]1C[C@H](CC(=O)N3CCN(C)CC3)O[C@H](CO)[C@H]1O2,nt,i,i,i,i,nt
CC(C)NC(=O)Nc1ccc2c(c1)CC(=O)N([C@H](C)CO)C[C@@H](C)[C@@H](CN(C)Cc1ccc(Oc3ccccc3)cc1)O2,?,105,i,i,i,nt
COc1ccc(Br)cc1CN1CCC(N2CCCC2)CC1,i,i,25,i,i,i
Cc1ccccc1S(=O)(=O)NCC[C@@H]1CC[C@@H](NC(=O)C2CCCC2)[C@@H](CO)O1,i,i,i,i,i,nt
O=C(CN1CCOCC1)NCC[C@H]1CC[C@@H](NC(=O)Nc2ccc(F)cc2)[C@H](CO)O1,i,i,i,i,i,nt
C[C@H](CO)N1C[C@H](C)[C@H](CN(C)C(=O)Nc2ccc3c(c2)OCO3)Oc2ncc(C#CC(C)(C)O)cc2C1=O,i,113.0,i,i,i,nt
O=C(Nc1ccc(F)cc1)N1C[C@H]2[C@@H](c3ccccc31)[C@@H](CO)N2Cc1ccccc1Cl,i,i,30.0,i,i,nt
C[C@@H]1CN([C@H](C)CO)C(=O)c2cc(NC(=O)Nc3ccc(F)cc3)ccc2O[C@H]1CN(C)S(=O)(=O)c1cccs1,i,i,i,i,i,nt

# Compound activity: PubChem BioAssay, Broad Institute
